Source: PubChem (several laboratories)
This is a sample that favours compounds with a hit; in the whole collection about 2.4% have one here.
PP5 primary: inhibitors of human protein phosphatase 5 (PP5); P53041; inhibition, % at 6.7 µM; purified PP5c, OMFP substrate fluorescence; 320,000 tested, 0.18% active; AID 1987;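 active = inhibition above the campaign's mean inhibition across all tested compounds plus 3 SD, cut at about 9.5% in these data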;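 note: 0% = DMSO only and 100% = 100 µM cantharidin control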
Target sequence (P53041 whole entry, looked up): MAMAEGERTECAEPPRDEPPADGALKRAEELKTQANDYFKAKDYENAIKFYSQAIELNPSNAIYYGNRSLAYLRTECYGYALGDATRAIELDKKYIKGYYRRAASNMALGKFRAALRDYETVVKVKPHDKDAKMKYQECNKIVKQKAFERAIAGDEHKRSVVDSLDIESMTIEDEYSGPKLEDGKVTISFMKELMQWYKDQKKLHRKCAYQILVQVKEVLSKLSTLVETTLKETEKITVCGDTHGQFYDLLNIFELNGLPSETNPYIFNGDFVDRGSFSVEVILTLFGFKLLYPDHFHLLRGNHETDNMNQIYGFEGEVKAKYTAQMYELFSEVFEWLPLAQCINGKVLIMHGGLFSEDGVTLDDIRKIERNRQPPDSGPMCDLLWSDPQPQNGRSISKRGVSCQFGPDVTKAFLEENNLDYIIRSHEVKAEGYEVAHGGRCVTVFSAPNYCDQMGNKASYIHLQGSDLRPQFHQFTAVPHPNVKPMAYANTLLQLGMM
JMJD2C inh: human JMJD2C demethylase inhibition | Q9H3R0 | GST-JMJD2C(1-420) H3K9me3 demethylation, DELFIA europium | inhibition, % at 2.35 µM | 330,000 tested, 0.069% active | AID 2099;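 active = more than half of a compound's replicate wells show inhibition beyond 50%, single wells judged on their own value; inconclusive = some, but no more than half, of replicates pass 50% inhibition; inactive = no replicate passes 50% inhibition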;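 note: signal counts dimethyl H3K9 product captured on neutravidin plate; 0% = median of DMSO wells and 100% = 0.3 times that DMSO median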
pCIP destab: p/CIP protein destabilization; Q05BA5; F442A p/CIP-EGFP cells, EGFP fluorescence, 16 h; decrease of EGFP signal, % at 10 µM; 290,000 tested, 0.01% active;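 active = EGFP signal decrease of at least 30% at 10 µM or well 3 SD below plate mean, unless failing retest; inactive = the rest, including hits failing retest or dose response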
T cruzi repl: blocks replication of Trypanosoma cruzi | T. cruzi beta-gal in NIH3T3, luminescence, 90 h | inhibition, % (no concentration beside the values) | 300,000 tested, 1.4% active;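 active = mean inhibition across valid replicates above about 55%, limit read from the data; inconclusive = mean below that limit but half or more replicates reach it; inactive = mean below it, under half of replicates reach it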;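 note: signal also drops with host cell toxicity which is not excluded here; 0% = plate median of DMSO wells and 100% = zero luminescence signal; higher percent means less beta-gal luminescence so fewer parasites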
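compound dosing = single 50 nL compound addition per well in DMSO | material = NIH/3T3 host cells with β-galactosidase reporter T. cruzi | input = 5,000 host fibroblasts per well | timing = ≥90 h infection period, 3 h prior cell attachment | read-out basis = percent inhibition of parasite-derived β-gal signal | detection = GalScreen β-gal luminescence, detergent lysis, 60 min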
CTSL1 counter: counter-screen for PFM18AAP inhibitors: inhibitors of F. hepatica cathepsin L1. recombinant F. hepatica cathepsin L1, Z-Leu-Arg-MCA fluorescence. inhibition, % at 5.96 µM. 300,000 tested, 0.49% active;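 active = inhibition above the mean of all tested compounds plus 3 SD, set per screening campaign, cut at about 17% in these data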;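 note: 0% = plate median of test compound wells and 100% = 1 µM Z-Phe-Ala-diazomethylketone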
Cardio protect: myocardial damage modulation in H9c2 cells; 360,000 tested, 0.63% active; protection from H2O2 cell death, % at 20 µM; H9c2 cardiomyocytes, H2O2 injury protection, ATPLite, 2 h;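 active = compounds giving at least 50% protection of heart cells from peroxide-induced death in the single-dose screen, raw or plate-pattern-corrected value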;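 note: 0% = DMSO wells with peroxide and 100% = DMSO wells without peroxide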
Active calls of the source: *; ? = inconclusive; / = no result given.

SMILES	PP5 primary	JMJD2C inh	pCIP destab	T cruzi repl	CTSL1 counter	Cardio protect
CCN1CCN(CCOc2ccc(Cl)cc2)CC1	-2	-10	1	67*	1	-5
O=C(NCc1ccco1)/C(=C\C=C\c1ccccc1)NC(=O)c1ccco1	1	2	-9	-2	17*	0
Cc1[nH]n2c(=O)c3c(nc2c1-c1ccc(Cl)cc1)CCC3	1	-8	1	-7	2	54*
N#Cc1c(N)nc2c3c(sc(=N)c2c1N)NC(=O)CC3c1ccccc1 (configuration not stated)	1	-2	3	-1	11	16
O=C(N/N=C/c1ccc([N+](=O)[O-])o1)C1CC1	0	-13	7	73*	-3	-2
CCCOc1c(Br)cc(C(=O)OCC(=O)NC(=O)c2cccn2C)cc1OC	1	7	/	/	/	-11
COc1ccc(/C=N/Nc2nc(-c3cccnc3)nc3ccccc23)cc1OC	5	9	3	-1	13	10
CCc1ccc(/C=C2\SC(=S)N(CCCC(=O)Nc3ccccn3)C2=O)cc1	0	21	-19	62*	5	-25
CN(CCOc1ccccc1)C(=O)C1CCC(=O)N(CCCN2CCCC2=O)C1 (configuration not stated)	2	-5	9	9	-3	7
O=CC(O)C1OC(=O)C(O)C1O (configuration not stated)	/	/	/	/	/	4
Cc1ccc(S(=O)(=O)N(CCC#N)CCN2CCCC2)cc1	-1	27	1	-1	78*	6
CCOC(=O)C1(Cc2cccc(Cl)c2)CCCN(C(=O)CCN2CCCC2=O)C1 (configuration not stated)	4	-14	-12	3	-1	1
O=C(Oc1ccc(N(Cc2cccs2)C2=NS(=O)(=O)c3ccccc32)cc1)c1ccco1	-1	3	7	24	-27	7
CCOC(=O)C1CCN(S(=O)(=O)c2c(Cl)ccc3nonc23)CC1	5	-6	-16	64*	-1	-18
COc1ccc(/C=C/C(=O)Nc2cc(C)nn2-c2nc3ccccc3[nH]2)cc1	1	6	2	55*	-3	-7
COC(=O)c1cc(C(=O)c2c(C)cc3ccccn23)cc([N+](=O)[O-])c1	5	0	0	18	4	0
CCCn1c(SC(C(=O)Nc2cccc(OC)c2)c2ccccc2)nc2ccccc2c1=O (configuration not stated)	2	8	-8	1	7	50*
COC(=O)CN(C)C(=O)c1ccc(OC)c(OC2CCN(C(C)C)CC2)c1	-8	-5	-80	-4	52*	-4
COc1ccc(S(=O)(=O)Nc2cccc3c2O[C@H](CN(C)C(=O)NC2CCCCC2)[C@@H](C)CN([C@H](C)CO)C3=O)cc1	/	/	/	/	/	3
CCn1ccc(C(=O)Nc2ncc(C)s2)n1	-3	3	-1	-12	-4	-9
Cc1[nH]c2ccc(F)cc2c1CCN(Cc1cccnc1)C(=S)Nc1ccc(F)cc1	4	19	-42	61*	0	8
COC(=O)[C@]1(C)N[C@H](CN(C)S(=O)(=O)c2ccc(C)cc2)[C@@H]2C(=O)N(Cc3ccccc3)C(=O)[C@@H]21	/	62*	/	/	/	2
CCCCCCCCCCOC(=O)Cn1c(COc2ccc(OC)cc2)[n+](C)c2ccccc21	4	-14	-6	29	5	-20
O=C(NNc1c2ccccc2nc2ccccc12)c1ccccc1Cl	-6	-2	-26	38	18*	7
CCCCn1c(N)c(N(CC(C)C)C(=O)Cc2ccc(S(=O)(=O)N3CCOCC3)s2)c(=O)[nH]c1=O	/	/	/	/	/	2
SMILES	PP5 primary	JMJD2C inh	pCIP destab	T cruzi repl	CTSL1 counter	Cardio protect
Cn1c(=O)[nH]c(=O)c2c1nc(SCCC(=O)O)n2Cc1cccc(Br)c1	0	5	-4	-5	0	-2
CCOC(=O)N1CCN(C(=O)CNC(=O)c2ccc(Cl)cc2)CC1	-2	4	-13	2	2	-2
CC(C)Oc1ccc(CCC(=O)N/N=C/c2ccc3c(c2)OCO3)cc1	2	-14	1	-2	5	-11
O=C1CN(C(=O)CCCc2c[nH]c3ccccc23)c2ccccc2N1	-7	54*	-9	-7	5	7
Cc1c(C)n(CCCN(C)C)c2ncnc(Nc3ccc(F)cc3)c12	1	-11	4	61*	-1	8
COc1ccc(OCC(=O)N/N=C/C(C)=C/c2ccco2)c(Br)c1	-5	67*	4	-2	-3	-11
COC(=O)C1=CN(c2ccc(F)cc2)C=C(C(=O)OC)C1c1ccc([N+](=O)[O-])cc1	/	-3	-4	?	/	3
FC(F)(F)c1ccc2c(c1)NCC1CCCN21 (configuration not stated)	5	30	-17	-10	22*	-4
Cc1sc2ncnc(N3CCC(C(=O)N(C)CC(=O)Nc4cccc(F)c4)CC3)c2c1C	/	/	/	/	/	31
COC(=O)c1ccc(CN2CCCC(CCC(=O)NCc3ccc(C)o3)C2)cc1 (configuration not stated)	0	-17	-6	69*	-3	7
CCCCC(=O)N(C)c1c(CC)nc2c(OCCOc3ccccc3)cccn12	/	/	/	/	/	-18
N#C/C(=C\c1ccc(N2CCCCC2)c([N+](=O)[O-])c1)c1nn(-c2ccccc2)c(N)c1C#N	2	5	-2	62*	0	1
Cc1nnc(N/N=C/c2c(Cl)cccc2Cl)n1N	-1	38	2	-13	1	4
CCOc1ccc(NC(=O)C(=O)NCCN2CCN(S(=O)(=O)c3ccccc3)CC2)cc1	-8	-9	-1	-13	-1	-3
Cc1cnc(C(=O)OCc2csc(CC(=O)Nc3ccccc3C)n2)cn1	3	-14	-14	-6	-4	1
COC(=O)c1ccccc1NC1=C/C(=N\S(=O)(=O)c2cccs2)c2ccccc2C1=O	7	-15	-8	47	52*	-16
COc1cc(OC)cc(C(=O)NC(C)CNc2ccc(Cl)cc2[N+](=O)[O-])c1 (configuration not stated)	3	2	4	15	6	-4
COc1ccc(C(C)=O)cc1COC(=O)Cc1n[nH]c(=O)c2ccccc12	2	1	-7	-5	0	72*
Cc1nc(NC(=O)c2ccccc2)sc1-c1csc(NCc2ccccc2)n1	-2	4	-5	-10	5	-6
O=C(O)c1cc(O)c2c(c1)[C@@H]([C@H]1c3cc(C(=O)O)cc(O)c3C(=O)c3c(O[C@@H]4O[C@H](CO)[C@@H](O)[C@H](O)[C@H]4O)cccc31)c1cccc(OC3O[C@H](CO)[C@@H](O)[C@H](O)[C@H]3O)c1C2=O (some centres not stated)	9.8*	-49	/	-2	12	4
O=C(NCc1ccco1)/C(=C\c1ccco1)NC(=O)c1ccc(Br)o1	0	-26	-14	-6	15	-12
Cc1sc2ncnc(N3CCC(C(=O)Nc4nc(-c5cccs5)cs4)CC3)c2c1C	1	-5	/	64*	9	-6
O=C(N/N=C/c1c(O)ccc2ccccc12)C(=O)N1CCCC1	/	/	/	/	/	52*
COc1ccc(C(=O)c2c3ccc(OC)cc3[n+]([O-])n2Cc2ccc(C(N)=O)cc2)cc1	4	1	/	/	-3	4
O=C(COc1ccccc1[N+](=O)[O-])Nc1ccc(NC(=O)c2cc3ccccc3o2)cc1	1	-6	-17	18	6	2
